High-throughput results deposited in PubChem BioAssay by several laboratories.
Most compounds without a hit are left out; they make up all but 2.2% or so of the library.
MLLE-PAM2 inh: inhibitors of microRNA-mediated deadenylation, human PABP1 MLLE binding; P11940; GST-MLLE / FITC-PAM2 fluorescence polarization; inhibition, % at 20 µM; 360,000 tested, 0.36% active; AID 588489; in the data active = inhibition above about 35%, passing the limit was not always enough
Target sequence (P11940 whole entry, looked up): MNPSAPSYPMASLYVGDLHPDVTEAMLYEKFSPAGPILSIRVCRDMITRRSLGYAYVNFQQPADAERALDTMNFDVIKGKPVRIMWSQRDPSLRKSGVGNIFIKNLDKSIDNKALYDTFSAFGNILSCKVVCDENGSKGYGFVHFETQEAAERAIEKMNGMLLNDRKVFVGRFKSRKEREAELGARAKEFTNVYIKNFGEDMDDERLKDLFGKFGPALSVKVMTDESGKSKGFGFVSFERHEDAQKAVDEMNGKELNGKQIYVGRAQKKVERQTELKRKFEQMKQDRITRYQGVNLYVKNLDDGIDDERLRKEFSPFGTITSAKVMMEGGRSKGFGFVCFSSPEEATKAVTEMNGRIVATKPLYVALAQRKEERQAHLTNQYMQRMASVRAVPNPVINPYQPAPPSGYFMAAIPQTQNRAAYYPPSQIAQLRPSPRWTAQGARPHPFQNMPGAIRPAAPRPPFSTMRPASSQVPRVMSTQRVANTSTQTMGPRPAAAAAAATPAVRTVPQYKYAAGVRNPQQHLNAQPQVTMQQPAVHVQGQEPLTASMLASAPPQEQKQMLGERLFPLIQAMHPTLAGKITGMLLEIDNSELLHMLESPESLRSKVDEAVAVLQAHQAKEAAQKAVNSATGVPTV
PABP FP inh: blocks human PABP binding to poly(A) RNA; fluorescence polarization; calls only at 35 µM; 290,000 tested, 1% active; AID 2014;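 also: calls also rest on retests at 20 µM and on dose response follow-up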
VIM-2 inh: inhibitors of Pseudomonas aeruginosa VIM-2 metallo-beta-lactamase. purified VIM-2, nitrocefin hydrolysis, epi-absorbance fluorescence. inhibition, % at 5.6 µM. 290,000 tested, 0.89% active. AID 1527;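 active = inhibition above the mean of all tested compounds plus 3 SD, cutoff set per screening run, cut at about 7.5% in these data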;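 also: red hydrolysis product quenches plate fluorescence so inhibitors raise well fluorescence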
eIF4H inh: inhibitors of RNA binding by human eIF4H; inhibition, % at 35 µM; 290,000 tested, 0.94% active; Q15056; eIF4H fluorescence polarization binding assay;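 also: calls also rest on retests at 20 µM and on dose response follow-up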
IMP-1 inh: inhibitors of Pseudomonas aeruginosa IMP-1 metallo-beta-lactamase | inhibition, % at 5.6 µM | 290,000 tested, 0.45% active | purified IMP-1, nitrocefin hydrolysis, epi-absorbance fluorescence;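 active = inhibition above the mean plus 3 SD of all compounds in the same screening run, cut at about 4.5% in these data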
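System: Purified IMP-1 | Read-out basis: Percent enzyme inhibition | Controls: IMP-1 with DMSO as 0%, enzyme-free DMSO as 100% | Replicates: One well per compound | Doses: 5.6 µM nominal single concentration | Detection: Epi-absorbance fluorescence, 480 nm excitation, 530 nm emission | Incubation: 25 °C, 15 min preincubation, 25 min reaction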
Of the large screens only hits and unclear results are named; the others gave an inactive call. Unless noted, no rule for the calls is given here.

O=C(NC(c1ccc(Cl)cc1)c1cc(Cl)c2cccnc2c1O)c1cccnc1 (stereo unspecified)	PABP FP inh active, eIF4H inh inconclusive
CCn1c(SCC(=O)O)nnc1-c1cc2c(C)nn(-c3ccccc3)c2s1	VIM-2 inh 10
COc1ccccc1NC(=O)c1sc2nc(Cc3ccccc3)cc(C(F)(F)F)c2c1N	PABP FP inh active, eIF4H inh 65
CCSc1nc(NCCN(C)C)c2c3c(sc2n1)COC(C)(CC)C3 (stereo unspecified)	VIM-2 inh 8.5
O=C(Sc1ccc(Cl)cc1)c1ccccn1	none (no result: PABP FP inh, VIM-2 inh, eIF4H inh, IMP-1 inh)
CCC(CC)c1nnc(NC(=O)C2CC(=O)N(CCc3ccc(F)cc3)C2)s1 (stereo unspecified)	MLLE-PAM2 inh 32
O=C(Nc1ccc(Cl)c(S(=O)(=O)N2CCOCC2)c1)c1cc(-c2ccccn2)nc2ccccc12	none
COc1ccccc1-n1c(N)c(C(N)=O)sc1=S	MLLE-PAM2 inh 41
O=C(NCC1CCCO1)c1cccc2c1C(=O)c1ccc(N3CCC(Cc4ccccc4)CC3)cc1S2(=O)=O (stereo unspecified)	none (no result: PABP FP inh, VIM-2 inh, eIF4H inh, IMP-1 inh)
CCOC(=O)c1c(C)c(C(=O)NCc2ccc3c(c2)OCO3)c(C)n1CC	none
C=C(C)CCOC(=O)C(CC(=O)O)NCc1ccco1 (stereo unspecified)	PABP FP inh active, eIF4H inh inconclusive
Cc1cccc(C(=O)NC(=S)NNC(=O)c2ccc(Cl)cc2)c1	none
O=C(COC(=O)/C=C/c1ccco1)Nc1ncc(C(F)(F)F)cc1Cl	PABP FP inh active, eIF4H inh 88
COc1ccc(C(=O)N2CCN(CCCc3ccccc3)CC2)cc1OC	none
O=C(COc1ccccc1)Nc1ccc(S(=O)(=O)Nc2ccccn2)cc1	none
COc1ccc2c(-c3ccccc3)cc(SCC(N)=O)nc2c1	PABP FP inh active, eIF4H inh 80
CCOC(=O)c1cnc(-n2cc(C)cn2)nc1NCc1ccc2c(c1)OCO2	VIM-2 inh 8.1
CCOC(=O)c1c[nH]c2c(C)ccc(Cl)c2c1=O	none
Nc1n[nH]c(=S)n1/N=C1/C(=O)Nc2ccccc21	MLLE-PAM2 inh 45
COc1ccc(CCNC(=O)c2ccc3c(=O)n(Cc4ccco4)c(=S)[nH]c3c2)cc1OC	PABP FP inh active, eIF4H inh 73
COc1ccc(C(=O)Nc2ccc(N3CCN(Cc4ccccc4)CC3)cc2)cc1	none
CCOC(=O)C(=CNc1ccc(NC2=NCC(C)(C)S2)cc1)C(=O)OCC	VIM-2 inh 10
Cc1cccn2c(=O)c3cc(C(=O)NCc4cccnc4)c(=N)n(C)c3nc12	none (no result: MLLE-PAM2 inh, VIM-2 inh, IMP-1 inh)
CCOc1ccc(C(=O)Nc2ccc(N3CCN(C(C)=O)CC3)cc2)cc1[N+](=O)[O-]	none
Cc1cc2nn(-c3cccc4ccccc34)nc2cc1N	none
CC(O)c1nc2ccc(C(=O)O)cc2[nH]1 (stereo unspecified)	IMP-1 inh 8.7
NC(=O)CSc1nnc2n(N)c(=O)c3ccccc3n12	none
CCCCc1c(O)nc(SCCN(C)C)n(-c2ccccc2)c1=O	MLLE-PAM2 inh 38
Cc1oc(-c2ccc(F)cc2)cc1-c1nn2c(-c3ccoc3C)nnc2s1	PABP FP inh active, eIF4H inh 80 (no result: VIM-2 inh, IMP-1 inh)
COc1ccc(Br)cc1/C=N/N1C(=O)CSC1=S	IMP-1 inh 17
c1ccc(Cn2ccc(-c3cnc(-c4ccccc4)s3)n2)cc1	eIF4H inh 93
c1coc(-c2nnc(-c3ccco3)nn2)c1	MLLE-PAM2 inh 38, PABP FP inh active, eIF4H inh 99
Cc1ccc(NC(=O)c2cc(-c3ccco3)nc3ccccc23)cc1S(=O)(=O)N1CCOCC1	PABP FP inh active, eIF4H inh 66
C[N+]1(CC(=O)OCCCC2CCCCC2)CCCC1	PABP FP inh active
COc1ccc(C)cc1S(=O)(=O)N(CC(=O)NC1CCCC1)c1ccc(F)cc1	none
CCOC(=O)c1c(C)n(-c2ccccc2)c2ccc(OCCN(C)C)cc12	none
O=C(/C=C/c1cccc([N+](=O)[O-])c1)c1cccs1	none
Cc1ccc(NC(=S)N/N=C2/CCCCc3ccccc32)cc1	MLLE-PAM2 inh 42
CC(C)c1ccccc1-n1c(SCC(=O)N2CCc3ccccc3C2)nc2ccccc2c1=O	PABP FP inh active
Cc1cn([C@H]2C[C@H](O)[C@@H](CCC(=O)NCc3ccco3)O2)c(=O)[nH]c1=O	none (no result: PABP FP inh, VIM-2 inh, eIF4H inh, IMP-1 inh)
CC(=O)N(CCC(c1ccco1)C(C)C)Cc1ccc(OC(C)C)cc1 (stereo unspecified)	none
O=C(COC(=O)Cc1ccc(Br)cc1)NC1CC1	none (no result: PABP FP inh, VIM-2 inh, eIF4H inh, IMP-1 inh)
COc1ccc(OC)c(NC(=O)CN(Cc2ccccc2)S(C)(=O)=O)c1	none
Cc1noc(NC(=O)c2ccccc2C(F)(F)F)c1C#N	none
CCc1nnc(NC(=O)c2cc(-c3ccco3)nc3ccccc23)s1	eIF4H inh 76
CCC(C)c1ccc(O)c(NC(=S)NC(=O)c2cccs2)c1 (stereo unspecified)	none (no result: PABP FP inh, VIM-2 inh, eIF4H inh, IMP-1 inh)
O=C(O)C(O)c1ccccc1 (stereo unspecified)	none
CCOc1ccc(NC(=O)CCS(=O)(=O)c2ccc(Br)cc2)cc1	eIF4H inh 76.1, IMP-1 inh 15.9
COc1ccc(/C=C/c2nc(C#N)c(NCCN(C)C)o2)cc1OC	VIM-2 inh 10
O=C1c2ccccc2C(=O)N1/N=C/c1ccc(O)c(O)c1O	PABP FP inh active, eIF4H inh 98
COc1cc(C(=O)NC(=S)Nc2ccc([N+](=O)[O-])cc2)cc(OC)c1OC	IMP-1 inh 4.6
COc1c(O)c(=O)n2c3ccccc3c3ccnc1c32	none (no result: PABP FP inh, VIM-2 inh, eIF4H inh, IMP-1 inh)
Cc1ccc(C2=NS(=O)(=O)N(C)C(C(=O)NC3CCCC3)=C2)cc1	none
COc1ccc(S(=O)(=O)Nc2ccncc2)c(C)c1C	none
CCOc1ccc(NC(=O)CC2Nc3ccccc3NC2=O)cc1 (stereo unspecified)	none
C[C@H](NC(=O)c1ccccc1)C(=O)N1CCC2(CC1)NCCc1[nH]cnc12	none (no result: PABP FP inh, eIF4H inh)
Cc1ccc2oc(=O)c3cc(C(=O)NCCN4CCc5ccccc5C4)sc3c2c1	none
Cc1ccc(NC(=O)CN(C)C(=O)c2cccc(Br)c2)cc1	none
CCC(=O)Nc1ccc(C(=O)CSc2nnc(-c3ccccc3F)n2C2CC2)cc1	eIF4H inh 73, IMP-1 inh 5.5
Cc1ccc(N2C(=O)CC(SCC(=O)Nc3ccc(S(N)(=O)=O)cc3)C2=O)cc1 (stereo unspecified)	MLLE-PAM2 inh 42
S=c1[nH]nc(CCc2nc3ccccc3[nH]2)n1-c1cccc(Cl)c1	VIM-2 inh 7.7
COc1ccc(N2CCN(C(=O)C3CCCN(S(=O)(=O)c4c(C)noc4C)C3)CC2)cc1 (stereo unspecified)	none
